In PubChem BioAssay AID504383 (The Scripps Research Institute Molecular Screening Center, 2011) one finds activation data, which are given here for 98 compounds.

Structures are written as SMILES. Among all 2,500 compounds or so, about 1,200 (48%) were called active.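 How the source made its calls: active means mean activation above the low control average plus 3 SD, as set in the primary screen (cut at about 12% in these data); inactive means the rest.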 So high a share suggests a set chosen from earlier hits. The list shows a part of the results.

For the assay, the target named is Troponin I, cardiac muscle (Homo sapiens) + Troponin T, cardiac muscle (Homo sapiens) + Troponin C, slow skeletal and cardiac muscles (Homo sapiens) (UniProt P19429+P45379+P63316). The assay can be described thus: cardiac RTF calcium sensitivity activators, confirmation, biochemical, IANBD-TnC fluorescence, triplicate (AID 504383).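 Further: 0% = DMSO at 0.472 mM calcium and 100% = DMSO at 2.9 mM calcium.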 The note with it: IANBD-labeled cardiac RTF, Ca2+ sensitivity fluorescence; at 7.2 µM; active compounds read high; scaled from EC20 to saturating calcium; tested at EC20 calcium, 0.472 mM. In short, it runs like this:
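Assay system: labelled regulated thin filaments / Timing: 15 min at 25 °C / Detection: fluorescence intensity of labelled filaments / Measure: fluorescence gain scaled between EC20 and EC100 calcium controls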
With `CC1(c2ccc(OC(F)F)cc2)NC(=O)N(CC(=O)Nc2ccc(F)cc2)C1=O` (stereo not drawn), the activation is 1.92% (inactive).
Take `O=C1NC(c2ccccc2)=C(c2nc3ccccc3s2)C(c2ccc(O)cc2)N1` (stereo not drawn): the activation was 2.85% (inactive).
Take `COCc1cc(C)n(CC(=O)Nc2ccccc2C(=O)OC)c(=O)c1C#N`: the activation was 23.2% (active).
On to `O=c1c2ccccc2nc2n1CCCN2`, for which the activation was 17.2% (active).
With `O=C(/C=C/c1ccccc1)N/C(=C/c1ccccc1)C(=O)NCCCO` the figure was 9.8% (inactive); with `Cn1cccc1Cc1nnc(SCC(=O)Nc2ccc(F)cc2F)n1-c1ccc(F)cc1`, 7.53% (inactive).
Take `O=C(O)C1CCCCC1C(=O)Nc1ccc(-c2ccccc2)cc1` (stereo not drawn): the activation was 8.12% (inactive).
For the compound `COc1c(O)cccc1-c1nnn(CCC(=O)OCC(=O)c2ccccc2)n1`, the activation was 53.4% (active).
Take `COC(=O)C/C(O)=C(/N=Nc1cccc(C(F)(F)F)c1)C(=O)OC`: the activation is 9.06% (inactive).
As to `COc1ccc(OC(C)C(=O)Nc2cccc(OC)c2)cc1` (stereo not drawn), the activation was 7.49% (inactive).
Turning to `COc1cc(/C=C2\SC(=Nc3ccc(Cl)c(C(=O)O)c3)NC2=O)c(Br)c(Br)c1O`, the activation was 54% (active).
As for `Cc1cc2c(cc1S(=O)(=O)CCC(=O)NCCc1ccccc1)OCC(=O)N2`, the activation was 32.7% (active).
Consider `Cn1cc(/C=C2\SC(=S)N(NC(=O)c3ccccc3)C2=O)c2ccccc21`, for which the activation was 40.9% (active).
With `CCOC(=O)COc1c(Cl)cc(C2NC(=S)NC(c3ccccc3)=C2C(C)=O)cc1OC` (stereo not drawn) the figure was 10.2% (inactive).
For `N#C/C(=C/c1ccc(N2CCCCC2)o1)C(=O)Nc1ccc(Cl)cc1`, the activation is 111% (active).
On to `O=c1oc2c(CN3CCCCC3)c(O)ccc2cc1-c1nc2ccccc2[nH]1`, for which the activation was 224% (active).
On to `CC1=Nc2ccccc2/C1=C/c1nc(-c2ccc(C)s2)oc1O`, for which the activation was 7.81% (inactive).
Turning to `Cc1cc(NC(=O)CCC(=O)N(CCC(C)C)C(C(=O)NC2CCCC2)c2cccnc2)no1` (stereo not drawn), the activation is 3.5% (inactive).
Take `CCCOc1ccc(C2C(C(=O)c3ccc(C)o3)=C(O)C(=O)N2CCCn2ccnc2)cc1` (stereo not drawn): the activation is 64.1% (active).
With `CCC(C)(C)NC(=O)C(c1ccc(F)cc1)N(Cc1ccco1)C(=O)c1cnccn1` (stereo not drawn) the figure was 70.6% (active); with `C[C@H]1CN([C@@H](C)CO)C(=O)c2cccc(NC(=O)c3nc4ccccc4s3)c2O[C@H]1CN(C)C(=O)Nc1ccc(F)cc1`, 12.9% (active).
On to `N#CC12COC3(CCCCC3C1(C#N)C#N)OC2=N` (stereo not drawn), for which the activation was 2.01% (inactive).
For the compound `CN1CCN(c2ccc(-c3cccc(NC(=O)COc4ccccc4)c3)nn2)CC1`, the activation was 25% (active).
Regarding `C#CC[N+](C)(C)CCCCCCCCCC`, the activation was 45.3% (active).
On to `Cn1nnc(NC(=S)NC(=O)/C=C/c2ccco2)n1`, for which the activation was 4.19% (inactive).
`CN(C)c1ccc(/C=C2\SC(N3CCCCC3)=NC2=O)cc1`: the activation is 1160% (active).
With `O=C(CCc1ccc(S(=O)(=O)N2CCOCC2)cc1)OCC(=O)c1ccccc1`, the activation was 20.7% (active).
On to `O=C(C1=NN(c2ccccc2)C2C(=O)N(c3ccccc3Cl)C(=O)C12)c1ccccc1` (stereo not drawn), for which the activation was 13.6% (active).
Turning to `CC(C(=O)O)N1C(=O)/C(=C/c2cccn2C)SC1=S` (stereo not drawn), the activation was 23.1% (active).
With `CN(C)c1ccc(/C=C2\C(=N)N3N=C(CC(=O)N4CCCCC4)SC3=NC2=O)cc1`, the activation was 41.6% (active).
`CSc1nnc(-c2ccc(S(=O)(=O)N3CCCC3)cc2)n1C`: the activation is -0.41% (inactive).
With `COCCCN(C(=O)c1cccnc1SC)c1c(N)n(Cc2ccccc2)c(=O)[nH]c1=O`, the activation was 48.1% (active).
Take `Cc1ccc(NC(=O)Cn2ccnc2)cc1C`: the activation is 6.24% (inactive).
With `O=C(c1ccc(Cn2cc([N+](=O)[O-])cn2)o1)N1N=C(C(F)F)CC1(O)C(F)F` (stereo not drawn) the figure was 14.1% (active); with `Cc1ccc(OCCCC(=O)NC2CCCCC2)cc1`, 4.78% (inactive).
With `CCCC(=O)Nc1ccc(-c2cnc(-c3ccc(NC(=O)CCC)cc3)nc2)cc1` the figure was 13.5% (active); with `Cn1cccc1/C=C1\SC(=S)N(NC(=O)c2ccccc2)C1=O`, 54.2% (active); with `CCC(C)n1ncn(-c2ccc(N3CCN(c4ccc(OCC5COC(Cn6cncn6)(c6ccc(Cl)cc6Cl)O5)cc4)CC3)cc2)c1=O` (stereo not drawn), 390% (active).
Consider `O=c1[nH]c(-[n+]2ccccc2)c(/C=N/NC([S-])=Nc2ccccc2)s1`, for which the activation was 8.23% (inactive).
With `CCN(CC)c1ccc2cc(NC(=O)CCC(=O)O)c(=O)oc2c1`, the activation was 4.16% (inactive).
In the case of `COc1cc(SC)ccc1C(=O)Nc1nc2ccccc2[nH]1`, the activation is 9.59% (inactive).
The figure for `N#Cc1c(N)oc(-c2ccccc2)c1-c1ccccc1` is 23.9% (active).
Consider `Cc1cc(/C=C2\NC(=S)N(C)C2=O)ccc1N1CCCC1`, for which the activation is 26.1% (active).
On to `O=C(Nc1nccs1)C1CCN(S(=O)(=O)c2ccccc2)CC1`, for which the activation is 1030% (active).
For `O=C(NCC1CC1)c1cccc2c1C(=O)c1ccc(N3CCCC3)cc1S2(=O)=O`, the activation was 183% (active).
With `CCOC(=O)c1ccccc1-n1nnnc1C` the figure was 1.99% (inactive).
The figure for `COCCn1c(SCC#N)nnc1-c1ccc([N+](=O)[O-])cc1` is 4.93% (inactive); for `Cc1cc[n+](-c2[nH]c(=O)sc2/C=N/NC([S-])=Nc2ccccc2)cc1` it is 18.3% (active).
Take `N#Cc1c(NCCCO)nc(-c2ccccc2)c2c1CCCC2`: the activation was 16.7% (active).
Regarding `CCOC(=O)/C(=N\Nc1ccc(C(C)=O)cc1)c1csc(Nc2ccccc2)n1`, the activation was 11.1% (inactive).
For the compound `CCOC(=O)c1[nH]cnc1C(=O)Nc1ccccn1`, the activation is 12.4% (active).
For the compound `COC1=C/C(=C/c2c(N)n3cc(C)sc3nc2=O)C=CC1=O`, the activation was 4.28% (inactive).
As for `CN(C)c1ccc(/C=C/C(=O)c2ccc3c(c2)OCO3)cc1`, the activation is 11% (inactive).
With `O=C(Nc1ccc(Cl)c(Cl)c1)Nc1ccc([N+](=O)[O-])cn1`, the activation is 28.5% (active).
For the compound `Cc1ccc(N/C=C2/Sc3ccccc3NC2=O)cc1`, the activation was 9.19% (inactive).
With `N#C/C(=C\N1CCN(Cc2ccc3c(c2)OCO3)CC1)c1nc2ccccc2s1`, the activation was 17.4% (active).
Turning to `COC(=O)C1=C(C(=O)c2ccc(C)cc2)C(c2ccc(OC)c(OC)c2)n2nnnc2N1` (stereo not drawn), the activation is 9.37% (inactive).
As to `CCC(CC)c1nnc(NC(=O)/C=C/c2ccco2)s1`, the activation is 18.8% (active).
On to `Oc1[nH]c2ccccc2c1N=Nc1ccc(F)cc1`, for which the activation is 109% (active).
As for `CS/C(=N\S(=O)(=O)c1cccs1)Nc1cccc(Cl)c1C`, the activation is 61.5% (active).
For the compound `COCCn1c(=NC(=O)/C=C/c2ccccc2)sc2cc(NC(C)=O)ccc21`, the activation is 19.9% (active).
Take `C=CCN1C=CC(=C/C=C(/C#N)C(=O)OCC)C=C1`: the activation was 4.84% (inactive).
`COc1ccc(N2CCN(S(=O)(=O)Cc3ccccc3)CC2)cc1`: the activation is 10.5% (inactive).
With `COc1ccccc1/C=C/CN1CCC(CO)(Cc2ccccc2)CC1`, the activation was 11.1% (inactive).
For `O=C1NC2=C(C(=O)CCC2)C(c2ccccc2Cl)N1` (stereo not drawn), the activation was 10.3% (inactive).
Consider `Cc1cc(C)n(-c2ccc([N+](=O)[O-])cc2-c2nn[nH]n2)n1`, for which the activation was 7.13% (inactive).
Regarding `Cc1ccccc1OCCC(=O)Nc1cc(S(=O)(=O)N2CCCCC2)ccc1N1CCN(C)CC1`, the activation was 16.9% (active).
Regarding `O=C(O)c1cccc([N+](=O)[O-])c1C(=O)Nc1cccc2ccccc12`, the activation is 14.4% (active).
Turning to `CC(=O)N(C(C)=O)N1C(=O)c2cccc3c(N4CCOCC4)ccc(c23)C1=O`, the activation was 10.5% (inactive).
Take `CC(Oc1ccc(S(=O)(=O)N2CCCC2)cc1[N+](=O)[O-])C(=O)N(C)c1ccccc1` (stereo not drawn): the activation was 6.91% (inactive).
Regarding `Cc1cccc(C)c1NC(=O)CN(C1CCCCC1)S(C)(=O)=O`, the activation is 9.63% (inactive).
As to `Nc1cccc(N2C(=O)c3cccc4c(N)ccc(c34)C2=O)c1`, the activation is 8.12% (inactive).
For `Oc1ccc2nnc3c(Br)cnn3c2c1`, the activation is 7.23% (inactive).
On to `CCOC(=O)c1cn(-c2ccc(F)c(F)c2F)c2c(F)c(F)c(F)cc2c1=O`, for which the activation was 10.3% (inactive).
With `Cc1ccc(/C=C2/NC(=O)N(Cc3ccccc3F)C2=O)s1` the figure was 7.33% (inactive).
For the compound `O=C(CCSc1ccccc1)N1CCN(C(=O)c2ccco2)CC1`, the activation is 135% (active).
As to `CCCCOc1[nH]c2nc(-c3ccco3)n(Cc3ccco3)c(=N)c2c1C#N`, the activation was 7.26% (inactive).
With `CNc1ccccc1C(C)(C)c1cc(C)[nH]n1`, the activation was 28.3% (active).
The figure for `COc1ccc(CNC(=O)c2sc(=S)n(-c3ccccc3)c2N)cc1` is 64.8% (active); for `CCn1cc(/C=C/c2cc[n+](C)cc2)c2ccccc21` it is 12.4% (active); for `Cc1nn(-c2ccccc2)c(N2CCCC2)c1/C=C1\N=C(c2ccc(OC(C)C)cc2)OC1=O` it is 9.02% (inactive).
On to `O=C(CN1C(=O)c2ccccc2C1=O)N1CCN=C1c1ccccc1`, for which the activation is 70.2% (active).
With `COc1ccc(N=Cc2cc3c(cc2O)OC(N)=C(C#N)C3c2ccccc2)cc1` (stereo not drawn), the activation was 95.8% (active).
Regarding `CCN1C(=O)c2cccc3c(NC(=O)c4ccc5c(c4)OCCO5)ccc1c23`, the activation was 1730% (active).
The figure for `COc1cccc(CNC(=O)CCC(=O)N2CC(C)Oc3ccccc32)c1OC` (stereo not drawn) is 4.26% (inactive); for `CN(C)c1ccc(/C=C2\NC(=S)N(Cc3ccccc3)C2=O)cc1` it is 217% (active).
With `Cc1ccc(NC(=O)COC(=O)c2csc3c2CCC(C)C3)cc1S(=O)(=O)N1CCCCC1` (stereo not drawn), the activation was 3.56% (inactive).
Turning to `COc1cccc(/C=N/c2nc3ccccc3[nH]2)c1O`, the activation was 6.09% (inactive).
Turning to `CCCN1C(=O)c2cccc3c(N4CCCCC4)ccc(c23)C1=O`, the activation was 6.04% (inactive).
Consider `O=C(NCCCN1CCOCC1)C(=O)NCc1ccco1`, for which the activation is 9.34% (inactive).
As to `CC(/C=C/c1ccc(N(C)C)cc1)=N/N=C1/NC(=O)CC(C(=O)Nc2ccc(Cl)cc2)S1` (stereo not drawn), the activation was 14.4% (active).
The figure for `CC(=O)N1CCCc2cc(S(=O)(=O)N3CCCC(C(=O)Nc4cccc(C)c4)C3)ccc21` (stereo not drawn) is 8.68% (inactive); for `C=CCN1C=CC(=CC=C(C#N)C#N)C=C1` it is 668% (active); for `O=C(Cn1c(C(F)(F)F)nc2ccccc21)NCCN1CCCC1` it is -3.29% (inactive).
As for `O=C(Cc1c(F)cccc1Cl)Nc1nccs1`, the activation is 1.97% (inactive).
With `COc1cc2c(cc1OC)-c1cc3ccc4c(c3c[n+]1CC2)OCO4` the figure was 15.6% (active); with `Cc1cc(Cn2nc(C(=O)NCC3CC3)cc2-c2ccccc2)on1`, 6.6% (inactive); with `Nc1c(C(=O)Nc2nccs2)sc2nc(-c3cccs3)cc(C(F)(F)F)c12`, 10.7% (inactive).
